Activity calls are given as the source filed them. The calls are words filed in the database; no cut-off is given here.
Columns and labels:
Format in all cases: functional
Keratinocyte [1] = experiment: Effect on cellular connection related gene expression in diabetic adult human primary keratinocytes assessed as GJB2 mRNA levels at 1.96 uM after 6 hrs by qPCR analysis
Keratinocyte [2] = experiment: Effect on pro-inflammatory related gene expression in non-diabetic adult human primary keratinocytes assessed as IL6 mRNA levels at 1.96 uM after 6 hrs by qPCR analysis
Keratinocyte [3] = experiment: Effect on wound healing activity in non-diabetic adult human primary keratinocytes assessed as increase in soluble gp130 part of IL6 receptor protein levels at 1.96 uM after 24 hrs by bead-based suspension array analysis
Fibroblast [4] = experiment: Effect on antiinflammatory related gene expression in non-diabetic young human primary fibroblasts assessed as SOCS3 mRNA levels at 1.96 uM after 6 hrs by qPCR analysis
Procedure, shortened: (§1)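 Primary dermal fibroblasts from one nondiabetic young, one nondiabetic adult and one diabetic adult donor; 320 000 cells per sample, 6 h at 1.96 or 9.81 μM. RNA measured on a high-throughput qPCR chip. Fold change versus 0.1% DMSO control, four independent experiments, SD, one-way ANOVA with Bonferroni post-test.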

[5] = Effect on wound healing activity in diabetic adult human primary keratinocytes assessed as upregulation of soluble E-selectin protein levels at 1.96 uM after 24 hrs by bead-based suspension array analysis; details: Keratinocyte
Fibroblast [6] = experiment: Effect on antiinflammatory related gene expression in non-diabetic adult human primary fibroblasts assessed as SOCS3 mRNA levels at 1.96 uM after 6 hrs by qPCR analysis; procedure, shortened: as §1
Keratinocyte [7] = experiment: Effect on pro-inflammatory related gene expression in diabetic adult human primary keratinocytes assessed as IL1R1 mRNA levels at 1.96 uM after 6 hrs by qPCR analysis
Fibroblast [8] = experiment: Effect on adhesion molecules related gene expression in diabetic adult human primary fibroblasts assessed as ICAM1 mRNA levels at 9.81 uM after 6 hrs by qPCR analysis
Procedure, shortened: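 Dermal fibroblasts from nondiabetic adult and diabetic adult donors, exposed for 6 h at 1.96 or 9.81 μM. ICAM-1 and VCAM-1 mRNA measured by standard qRT-PCR, n = 3. Fold change versus 0.1% DMSO control, SD, one-way ANOVA with Bonferroni post-test.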

[9] = Effect on wound healing activity in non-diabetic adult human primary keratinocytes assessed as upregulation of IL8 protein levels at 1.96 uM after 24 hrs by bead-based suspension array analysis; details: Keratinocyte
Keratinocyte [10] = experiment: Effect on antioxidant related gene expression in diabetic adult human primary keratinocytes assessed as SOD2 mRNA levels at 9.81 uM after 6 hrs by qPCR analysis
Fibroblast [11] = experiment: Effect on pro-inflammatory related gene expression in non-diabetic adult human primary fibroblasts assessed as IL1R1 mRNA levels at 9.81 uM after 6 hrs by qPCR analysis
Keratinocyte [12] = experiment: Effect on AQP3 mRNA expression levels in non-diabetic adult human primary keratinocytes at 1.96 uM after 6 hrs by qPCR analysis
Procedure, shortened: (§2)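 Primary keratinocytes from nondiabetic young and adult and diabetic adult donors; 400 000 cells per sample, 6 h exposure at 1.96 or 9.81 μM. RNA extracted and read on a high-throughput qPCR chip. Results are fold change versus 0.1% DMSO solvent control from 5−7 independent experiments over two donors per group, SD, one-way ANOVA with Bonferroni post-test.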

Fibroblast [13] = experiment: Effect on pro-inflammatory related gene expression in diabetic adult human primary fibroblasts assessed as IL1B mRNA levels at 9.81 uM after 6 hrs by qPCR analysis
Procedure, shortened: (§3)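 Primary human dermal fibroblasts (young or adult nondiabetic, adult diabetic donor) were treated for 6 h against a 0.1% DMSO solvent control. RNA from 320 000 cells per sample was measured by Fluidigm Biomark high-throughput qPCR. Values are fold change relative to solvent control, from four independent experiments, with SD. One-way ANOVA with Bonferroni post-test was applied.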

Keratinocyte [14] = experiment: Effect on AQP3 mRNA expression levels in non-diabetic young human primary keratinocytes at 1.96 uM after 6 hrs by qPCR analysis; procedure, shortened: as §2
Keratinocyte [15] = experiment: Effect on pro-inflammatory related gene expression in non-diabetic young human primary keratinocytes assessed as TNF mRNA levels at 9.81 uM after 6 hrs by qPCR analysis
Fibroblast [16] = experiment: Effect on growth factor related gene expression in non-diabetic adult human primary fibroblasts assessed as VEGFA mRNA levels at 1.96 uM after 6 hrs by qPCR analysis; procedure, shortened: as §3
Keratinocyte [17] = experiment: Effect on chemokines related gene expression in diabetic adult human primary keratinocytes assessed as CXCL10 mRNA levels at 9.81 uM after 6 hrs by qPCR analysis
Fibroblast [18] = experiment: Effect on pro-inflammatory related gene expression in non-diabetic adult human primary fibroblasts assessed as IL6 mRNA levels at 9.81 uM after 6 hrs by qPCR analysis
Keratinocyte [19] = experiment: Effect on chemokines related gene expression in diabetic adult human primary keratinocytes assessed as CXCL10 mRNA levels at 1.96 uM after 6 hrs by qPCR analysis
[20] = Effect on wound healing activity in diabetic adult human primary fibroblasts assessed as upregulation of soluble ICAM1 protein levels at 1.96 uM after 24 hrs by bead-based suspension array analysis; details: Fibroblast
Keratinocyte [21] = experiment: Effect on antioxidant related gene expression in non-diabetic young human primary keratinocytes assessed as SOD2 mRNA levels at 9.81 uM after 6 hrs by qPCR analysis
Fibroblast [22] = experiment: Effect on MMP1 mRNA expression levels in diabetic adult human primary fibroblasts at 9.81 uM after 6 hrs by qPCR analysis; procedure, shortened: as §1
Keratinocyte [23] = experiment: Effect on pro-inflammatory related gene expression in non-diabetic young human primary keratinocytes assessed as IL6 mRNA levels at 1.96 uM after 6 hrs by qPCR analysis
Keratinocyte [24] = experiment: Effect on chemokines related gene expression in non-diabetic adult human primary keratinocytes assessed as CXCL10 mRNA levels at 9.81 uM after 6 hrs by qPCR analysis
[25] = Effect on wound healing activity in non-diabetic adult human primary fibroblasts assessed as upregulation of RANTES protein levels at 1.96 uM after 24 hrs by bead-based suspension array analysis; details: Fibroblast
Keratinocyte [26] = experiment: Effect on antiinflammatory related gene expression in diabetic adult human primary keratinocytes assessed as NFKBIA mRNA levels at 9.81 uM after 6 hrs by qPCR analysis; procedure, shortened: as §2
Keratinocyte [27] = experiment: Effect on chemokines related gene expression in non-diabetic adult human primary keratinocytes assessed as IL8 mRNA levels at 1.96 uM after 6 hrs by qPCR analysis
Fibroblast [28] = experiment: Effect on chemokines related gene expression in non-diabetic adult human primary fibroblasts assessed as CCL2 mRNA levels at 1.96 uM after 6 hrs by qPCR analysis
[29] = Effect on wound healing activity in diabetic adult human primary fibroblasts assessed as upregulation of RANTES protein levels at 1.96 uM after 24 hrs by bead-based suspension array analysis; details: Fibroblast
Keratinocyte [30] = experiment: Effect on antiinflammatory related gene expression in non-diabetic adult human primary keratinocytes assessed as NFKBIA mRNA levels at 1.96 uM after 6 hrs by qPCR analysis; procedure, shortened: as §2
Keratinocyte [31] = experiment: Effect on antioxidant related gene expression in non-diabetic young human primary keratinocytes assessed as SOD2 mRNA levels at 1.96 uM after 6 hrs by qPCR analysis

C=C(C)[C@@H]1CC[C@]2(CO)CC[C@]3(C)[C@H](CC[C@@H]4[C@@]5(C)CC[C@H](O)C(C)(C)[C@@H]5CC[C@]43C)[C@@H]12 [BETULIN]
fold change (FC) (Keratinocyte [1]): 0.9 | fold change (FC) (Keratinocyte [2]): 16.2 | Activity (Keratinocyte [3]): Active | fold change (FC) (Fibroblast [4]): 3 | Activity [5]: Active | fold change (FC) (Fibroblast [6]): 24.4 | fold change (FC) (Keratinocyte [7]): 0.8 | fold change (FC) (Fibroblast [8]): 2.3 | Activity [9]: Active | fold change (FC) (Keratinocyte [10]): 1.6 | fold change (FC) (Fibroblast [11]): 4.9 | fold change (FC) (Keratinocyte [12]): 0.8 | fold change (FC) (Fibroblast [13]): 2.9 | fold change (FC) (Keratinocyte [14]): 0.9 | fold change (FC) (Keratinocyte [15]): 6 | fold change (FC) (Fibroblast [16]): 1.4 | fold change (FC) (Keratinocyte [17]): 12.1 | fold change (FC) (Fibroblast [18]): 246 | fold change (FC) (Keratinocyte [19]): 6 | Activity [20]: Active | fold change (FC) (Keratinocyte [21]): 1.4 | fold change (FC) (Fibroblast [22]): 0.6 | fold change (FC) (Keratinocyte [23]): 3.6 | fold change (FC) (Keratinocyte [24]): 4.3 | Activity [25]: Active | fold change (FC) (Keratinocyte [26]): 2 | fold change (FC) (Keratinocyte [27]): 24.2 | fold change (FC) (Fibroblast [28]): 171 | Activity [29]: Active | fold change (FC) (Keratinocyte [30]): 1.4 | fold change (FC) (Keratinocyte [31]): 1.3

Reference: ChEMBL document CHEMBL3853270, “Influence of Birch Bark Triterpenes on Keratinocytes and Fibroblasts from Diabetic and Nondiabetic Donors” (2016)
